Measured values as given in ChEMBL document CHEMBL1130097, “Synthesis and anti-HIV-1 activity of a series of 1-alkoxy-5-alkyl-6-(arylthio)uracils” (J Med Chem, 1997).

Key:
[1] = system: Avian myeloblastosis virus; assay: Inhibitory effect on recombinant AMV reverse transcriptase; assay type: functional
How it was run: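 Recombinant RT (0.05 unit of HIV-1, AMV or Mo-MuLV) in 50 mM Tris-HCl pH 7.8, 50 mM KCl, 30 mM MgCl2, 1 mM DTT and 0.01% Triton X-100. Template poly r(A)d(T)12-18 (5.0 μg) with 0.5 μCi [3H]dTTP. Compound added in DMSO (final below 1%), 1 h at 37 °C. Reaction stopped with cold 20% TCA and precipitate counted. […] Means of at least three independent experiments run in duplicate.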

[2] = system: Human immunodeficiency virus 1; assay: Concentration required to achieve 50% protection of CEM-SS cells against the cytopathic effect of HIV-1.; assay type: functional, organism-based; details: Human immunodeficiency virus 1, CEM-SS
CEM-SS [3] = assay: Cytotoxic concentration required to reduce the viability of mock infected CEM-SS by 50%.; assay type: functional; details: Homo sapiens
[4] = Cytotoxic concentration for inhibition of HIV-1 replication in human peripheral Blood mononuclear cells.(PBMCs); assay type: functional
[5] = Effective concentration for inhibition of HIV-1 replication in human peripheral Blood mononuclear cells.(PBMCs); assay type: functional
How it was run: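 PBMCs from healthy seronegative donors were isolated on Ficoll-Hypaque and stimulated 24 h with PHA (10 μg/mL). Cells at 1×10^6 cells/mL were infected with HIV-1 HTLV-IIIB at MOI 0.01, with 2-h adsorption followed by three washes. Culture was in RPMI 1640 with IL-2 (2 U/mL) and 10% FBS with compound at 37 °C, split 1:2 with fresh drug on days 4 and 8. On day 12, supernatant p24 was measured by ELISA in triplicate. […] Means of two independent experiments run in duplicate.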

CEM-SS [6] = assay: Cytotoxic concentration required to reduce the viability of mock infected CEM-SS cells by 50%.; assay type: functional; details: Homo sapiens
[7] = (§1) Selectivity Index measured as ratio of CC50 to that of EC50.; assay type: functional, CCRF-CEM
[8] = system: Avian myeloblastosis virus; assay: Inhibitory effect on recombinant AMV reverse transcriptase (Avian Myeloblastosis Virus, AMV); assay type: functional
How it was run: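 Recombinant RT (0.05 unit each of HIV-1, AMV or Mo-MuLV enzyme) in 50 mM Tris-HCl pH 7.8, 50 mM KCl, 30 mM MgCl2, 1 mM DTT, 0.01% Triton X-100, with poly r(A)d(T)12-18 template and [3H]dTTP. Compounds added from DMSO (final below 1%), 1 h at 37 °C. Stopped with cold 20% TCA; precipitate counted.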

CCRF-CEM [9] = assay: Effective concentration for inhibition of […] replication in CEM cells.; assay type: functional, cell-based; details: Homo sapiens
CCRF-CEM [10] = assay: Cytotoxic concentration for inhibition of […] replication in CEM cells.; assay type: functional; details: Homo sapiens
CEM-V [11] = assay: Cytotoxic concentration required to reduce the viability of mock-infected CEM-V cells by 50%; assay type: functional; details: Homo sapiens
CEM-V [12] = assay: Inhibition of HIV-1 replication in CEM-V cells; assay type: functional, cell-based; details: Homo sapiens
[13] = as §1; assay type: functional
[14] = Selectivity Index measured as ratio of CC50 to that of EC50 in PBMCs; assay type: functional
How it was run: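 HIV-1 (HTLV-IIIB) in PHA-stimulated PBMCs from healthy seronegative donors. Cells were infected at MOI 0.01 for 2 h, washed, then grown with compound in RPMI 1640 with IL-2 and 10% FBS at 37 °C. Cultures were split 1:2 with fresh compound on days 4 and 8. p24 was read by ELISA on day 12. Cytotoxicity was measured by [3H]thymidine incorporation. SI = CC50/EC50, means of two independent experiments in duplicate.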

For `CCCOn1c(Sc2cc(C)cc(C)c2)c(C(C)C)c(=O)[nH]c1=O`, the IC50 [1] was greater than 100 µM, the EC50 [2] was 0.064 µM and the CC50 (CEM-SS [3]) was 33 µM. It also gave a CC50 [4] of 70 µM and an EC50 [5] of 0.15 µM.

Work on `CC(C)c1c(Sc2cccc(F)c2)n(OCCCO)c(=O)[nH]c1=O` yielded a CC50 (CEM-SS [6]) of 3.4 µM.

`CCCOn1c(Sc2cccc(C)c2)c(C(C)C)c(=O)[nH]c1=O` showed an EC50 [2] of 0.98 µM, a CC50 (CEM-SS [6]) of 40 µM and a Selectivity index [7] of 41.

Compound `Cc1cc(C)cc(Sc2c(C)c(=O)[nH]c(=O)n2OCc2ccccc2)c1` has an EC50 [2] of 10.1 µM, a CC50 (CEM-SS [6]) greater than 200 µM and a Selectivity index [7] greater than 20.

`Cc1cc(C)cc(Sc2c(C3CC3)c(=O)[nH]c(=O)n2OCCCO)c1` gave an EC50 [2] of 15.1 µM, a CC50 (CEM-SS [6]) of 128 µM and a Selectivity index [7] of 8.5.

Work on `CCCc1c(Sc2cc(C)cc(C)c2)n(OCCc2ccccc2)c(=O)[nH]c1=O` yielded an EC50 [2] of 0.7 µM, a CC50 (CEM-SS [6]) of 29 µM and a Selectivity index [7] of 41.

Compound `O=C(O)P(=O)(O)O` [FOSCARNET SODIUM] has an IC50 [8] of 9.31 µM.

Work on `CCCOn1c(Sc2cccc(F)c2)c(C(C)C)c(=O)[nH]c1=O` yielded an EC50 [2] of 1.9 µM, a CC50 (CEM-SS [6]) of 72 µM and a Selectivity index [7] of 38.

For `Cc1cccc(CCOn2c(Sc3cc(C)cc(C)c3)c(C(C)C)c(=O)[nH]c2=O)c1`, the EC50 [2] was 0.84 µM, the CC50 (CEM-SS [6]) was 13 µM and the Selectivity index [7] was 15.

For `CCc1c(Sc2cc(C)cc(C)c2)n(OCCc2ccccc2)c(=O)[nH]c1=O`, the EC50 [2] was 0.46 µM, the CC50 (CEM-SS [6]) was 36 µM and the Selectivity index [7] was 78.

Compound `CCCOn1c(Sc2ccccc2C)c(C(C)C)c(=O)[nH]c1=O` has an EC50 [2] of 13.9 µM, a CC50 (CEM-SS [6]) of 41 µM and a Selectivity index [7] of 2.9.

Work on `Cc1cc(C)cc(Sc2c(C(C)C)c(=O)[nH]c(=O)n2OCc2ccccc2)c1` yielded an EC50 [2] of 8.45 µM, a CC50 (CEM-SS [6]) of 24 µM and a Selectivity index [7] of 2.8.

In the case of `CCCCOn1c(Sc2cc(C)cc(C)c2)c(CC)c(=O)[nH]c1=O`, the EC50 [2] is reported as 0.97 µM, the CC50 (CEM-SS [6]) is reported as 40 µM and the Selectivity index [7] is reported as 41.

In the case of `CCCOn1c(Sc2cc(C)cc(C)c2)c(CCC)c(=O)[nH]c1=O`, the EC50 [2] is reported as 2.57 µM, the CC50 (CEM-SS [6]) is reported as 45 µM and the Selectivity index [7] is reported as 18.

For `CC(C)c1c(Sc2ccccc2)n(OCCCO)c(=O)[nH]c1=O`, the EC50 [2] was 19 µM, the CC50 (CEM-SS [6]) was 170 µM and the Selectivity index [7] was 8.9.

With `Nc1ccn([C@H]2CC[C@@H](CO)O2)c(=O)n1` [ZALCITABINE] the EC50 [2] was 0.19 µM, the CC50 (CEM-SS [6]) was greater than 10 µM and the Selectivity index [7] was greater than 53.

With `Cc1cc(C)cc(Sc2c(C3CC3)c(=O)[nH]c(=O)n2OCc2ccccc2)c1` the EC50 [2] was 15.9 µM, the CC50 (CEM-SS [6]) was greater than 200 µM and the Selectivity index [7] was greater than 13.

Compound `Cc1cc(C)cc(Sc2c(C(C)C)c(=O)[nH]c(=O)n2OCCc2ccccc2)c1` has an EC50 [2] of 0.49 µM, a CC50 (CEM-SS [6]) of 15 µM and a Selectivity index [7] of 31.

For `CCc1c(Sc2cc(C)cc(C)c2)n(OCCOC)c(=O)[nH]c1=O`, the EC50 [2] was 1.97 µM, the CC50 (CEM-SS [6]) was 136 µM and the Selectivity index [7] was 69.

Work on `COCCOn1c(Sc2cc(C)cc(C)c2)c(C(C)C)c(=O)[nH]c1=O` yielded an EC50 [2] of 0.43 µM, a CC50 (CEM-SS [6]) of 96 µM and a Selectivity index [7] of 223.

`Cc1cc(C)cc(Sc2c(C)c(=O)[nH]c(=O)n2OCCCO)c1` gave an EC50 [2] of 5.55 µM, a CC50 (CEM-SS [6]) of 140 µM and a Selectivity index [7] of 25.

For `Cc1c(Sc2ccccc2)n(COCCO)c(=O)[nH]c1=O` [HEPT], the EC50 (CCRF-CEM [9]) was 8.3 µM, the CC50 (CCRF-CEM [10]) was 400 µM and the Selectivity index [7] was 48.

Compound `O=c1[nH]cnc2c1ncn2[C@H]1CC[C@@H](CO)O1` [DIDANOSINE] has a CC50 (CEM-V [11]) greater than 10 µM, an EC50 (CEM-V [12]) of 2.8 µM and a Selectivity index [13] greater than 3.6.

Compound `Cc1cc(C)cc(Sc2c(C(C)C)c(=O)[nH]c(=O)n2OCCOc2ccccc2)c1` has an EC50 [2] of 0.46 µM, a CC50 (CEM-SS [6]) of 16 µM and a Selectivity index [7] of 35.

In the case of `Cc1cc(C)cc(Sc2c(C3CC3)c(=O)[nH]c(=O)n2OCCc2ccccc2)c1`, the EC50 [2] is reported as 6.03 µM, the CC50 (CEM-SS [6]) is reported as 43 µM and the Selectivity index [7] is reported as 7.1.

For `CCCc1c(Sc2cc(C)cc(C)c2)n(OCCCO)c(=O)[nH]c1=O`, the EC50 [2] was 8.22 µM, the CC50 (CEM-SS [6]) was 107 µM and the Selectivity index [7] was 13.

`CCCOn1c(Sc2cc(C)cc(C)c2)c(C)c(=O)[nH]c1=O` showed an EC50 [2] of 0.93 µM, a CC50 (CEM-SS [6]) of 64 µM and a Selectivity index [7] of 69.

In the case of `CC(C)c1c(Sc2cc(F)cc(F)c2)n(OCCCO)c(=O)[nH]c1=O`, the EC50 [2] is reported as 7.52 µM, the CC50 (CEM-SS [6]) is reported as 150 µM and the Selectivity index [7] is reported as 20.

`Cc1cccc(Sc2c(C(C)C)c(=O)[nH]c(=O)n2OCCCO)c1` gave an EC50 [2] of 4.7 µM, a CC50 (CEM-SS [6]) of 118 µM and a Selectivity index [7] of 28.

For `CCCOn1c(Sc2cc(C)cc(C)c2)c(C2CC2)c(=O)[nH]c1=O`, the EC50 [2] was 6.12 µM, the CC50 (CEM-SS [6]) was 30 µM and the Selectivity index [7] was 4.9.

Work on `Cc1cn([C@H]2C[C@H](N=[N+]=[N-])[C@@H](CO)O2)c(=O)[nH]c1=O` [ZIDOVUDINE] yielded an EC50 [2] of 0.0045 µM, a CC50 (CEM-SS [6]) greater than 1 µM and a CC50 [4] of 149 µM. The Selectivity index [14] was 16556, the Selectivity index [7] was greater than 220 and the EC50 [5] was 0.009 µM.

For `CCc1c(Sc2cc(C)cc(C)c2)n(OCc2ccccc2)c(=O)[nH]c1=O`, the EC50 [2] was 5.77 µM, the CC50 (CEM-SS [6]) was greater than 200 µM and the Selectivity index [7] was greater than 35.

For `CCCc1c(Sc2cc(C)cc(C)c2)n(OCc2ccccc2)c(=O)[nH]c1=O`, the EC50 [2] was 10.3 µM, the CC50 (CEM-SS [6]) was 114 µM and the Selectivity index [7] was 11.

`Cc1cc(C)cc(Sc2c(C)c(=O)[nH]c(=O)n2OCCc2ccccc2)c1` showed an EC50 [2] of 3.08 µM, a CC50 (CEM-SS [3]) greater than 121 µM and a Selectivity index [7] greater than 39.

`CCCOn1c(Sc2cc(C)cc(C)c2)c(CC)c(=O)[nH]c1=O` showed an EC50 [2] of 0.35 µM, a CC50 (CEM-SS [6]) of 54 µM and a Selectivity index [7] of 154.

`CCCOn1c(Sc2cc(F)cc(F)c2)c(C(C)C)c(=O)[nH]c1=O` gave an EC50 [2] of 2.39 µM, a CC50 (CEM-SS [6]) greater than 200 µM and a Selectivity index [7] greater than 84.

With `Cc1cc(C)cc(Sc2c(C(C)C)c(=O)[nH]c(=O)n2OCCCO)c1` the EC50 [2] was 0.19 µM, the CC50 (CEM-SS [6]) was 75 µM and the Selectivity index [7] was 395.

For `CCCOn1c(Sc2ccc(C)cc2)c(C(C)C)c(=O)[nH]c1=O`, the CC50 (CEM-SS [3]) was 69 µM.

For `CCc1c(Sc2cc(C)cc(C)c2)n(OCCCO)c(=O)[nH]c1=O`, the EC50 [2] was 0.54 µM, the CC50 (CEM-SS [6]) was 123 µM and the Selectivity index [7] was 228.

With `CCCCOn1c(Sc2cc(C)cc(C)c2)c(C(C)C)c(=O)[nH]c1=O` the EC50 [2] was 0.42 µM, the CC50 (CEM-SS [6]) was 30 µM and the Selectivity index [7] was 71.

In the case of `CCCOn1c(Sc2ccccc2)c(C(C)C)c(=O)[nH]c1=O`, the EC50 [2] is reported as 6.75 µM, the CC50 (CEM-SS [6]) is reported as 75 µM and the Selectivity index [7] is reported as 11.
